Format in all cases: functional
The subject of assay [1] is Radical scavenging activity. The assay is described as follows: Antioxidant activity assessed as DPPH free radical scavenging activity at 2 ug/mL after 20 min by UV-Vis spectrophotometric analysis. The method in brief:
(§1)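 DPPH radical scavenging: samples held at room temperature for 20 min in the dark, then absorbance read at 517 nm. Control was DMSO without compound; methanol used for baseline correction. Percent scavenging calculated from absorbance relative to control.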

The test system of assay [2] is Radical scavenging activity. Put plainly: Antioxidant activity assessed as DPPH free radical scavenging activity at 0.2 ug/mL after 20 min by UV-Vis spectrophotometric analysis. The method in brief: as §1
In general terms: The DPPH test is a chemical assay of radical scavenging.

Assay [3] has as its system Radical scavenging activity. The assay is described as follows: Antioxidant activity assessed as DPPH free radical scavenging activity at 3 ug/mL after 20 min by UV-Vis spectrophotometric analysis. An outline of the steps:
as §1

Assay [4] concerns Radical scavenging activity. Put plainly: Antioxidant activity assessed as DPPH free radical scavenging activity at 0.4 ug/mL after 20 min by UV-Vis spectrophotometric analysis. An outline of the steps: as §1
Assay [5] has as its system Radical scavenging activity. The assay is described as follows: Antioxidant activity assessed as DPPH free radical scavenging activity at 0.6 ug/mL after 20 min by UV-Vis spectrophotometric analysis. The method in brief: as §1
The test system of assay [6] is Radical scavenging activity. Put plainly: Antioxidant activity assessed as DPPH free radical scavenging activity at 1 ug/mL after 20 min by UV-Vis spectrophotometric analysis. The method in brief: as §1
The subject of assay [7] is Radical scavenging activity. Put plainly: Antioxidant activity assessed as DPPH free radical scavenging activity at 0.1 ug/mL after 20 min by UV-Vis spectrophotometric analysis. An outline of the steps: as §1
Assay [8] relates to Radical scavenging activity. Put plainly: Antioxidant activity assessed as DPPH free radical scavenging activity at 0.8 ug/mL after 20 min by UV-Vis spectrophotometric analysis. The method in brief:
as §1

For assay [9], the system named is Radical scavenging activity. The assay is described as follows: Antioxidant activity assessed as DPPH free radical scavenging activity at 4 ug/mL after 20 min by UV-Vis spectrophotometric analysis. An outline of the steps: as §1
Assay [10] has as its system Radical scavenging activity. Put plainly: Antioxidant activity assessed as DPPH free radical scavenging activity after 20 min by UV-Vis spectrophotometric analysis. Details: concentration or dose not given beside the values. The method in brief:
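DPPH radical scavenging: samples were held at room temperature for 20 min in the dark, and absorbance was read at 517 nm. The control contained DMSO without compound, and methanol was used for baseline correction. Scavenging percentage was calculated from the absorbances.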

Values after ≈ are worked out from the molar mass of the structure shown.

Regarding `O=C(O)c1cc(O)c(O)c(O)c1` [GALLIC ACID], the Activity in assay [1] was 73.6%; in [2], 15.8%; in assay [3], 88.9%; in assay [4] it was 21.4%; in [5], 28%; in assay [6], 41%. The Activity in assay [7] came to 13.9%; in assay [8], 34.4%; in assay [9] it was 89.9%; in [10] it was 21.4%. Besides, the concentration for half-maximal inhibition (IC50) in assay [10] is 1.28 µg/mL (≈ 7.52 µM).

The IC50 is the concentration that inhibits the measured activity by half.

(Values after ChEMBL document CHEMBL3045565, “Microwave synthesis, characterization and bio-efficacy evaluation of novel chalcone based 6-carbethoxy-2-cyclohexen-1-one and 2H-indazol-3-ol derivatives” (Eur J Med Chem, 2013).)
